Source: ChEMBL document CHEMBL3526056, “Characterization of in vitro glucuronidation clearance of a range of drugs in human kidney microsomes: comparison with liver and intestinal glucuronidation and impact of albumin” (Drug Metab Dispos, 2012)

What was measured:
[1] = Clearance in iv dosed human; format: ADME, organism-based; conditions: in vivo
[2] = Fraction unbound in human plasma
[3] = Ratio of drug level blood to plasma in human; format: ADME; conditions: blood and plasma
Liver microsome [4] = assay: Fraction metabolized glucuronidation in human liver microsomes in presence of UDP-glucuronosyltransferase; format: ADME
Liver microsome [5] = assay: Fraction metabolized glucuronidation in human liver microsomes in presence of UDP-glucuronosyltransferase and bovine serum albumin; format: ADME
[6] = Glucuronidation clearance in human liver microsomes; format: ADME
[7] = Glucuronidation clearance in human liver microsomes in presence of bovine serum albumin; format: ADME
[8] = Fraction unbound in human liver microsomes at 5 uM after 30 to 60 mins by LC-MS/MS analysis
[9] = Fraction unbound in human kidney microsomes at 5 uM after 30 to 60 mins by LC-MS/MS analysis
[10] = Fraction unbound in human intestinal microsomes at 5 uM after 30 to 60 mins by LC-MS/MS analysis
[11] = Fraction unbound in human kidney microsomes at 5 uM after 30 to 60 mins by LC-MS/MS analysis in presence of 2% bovine serum albumin
Liver microsome [12] = assay: Ratio of unbound intrinsic glucuronidation clearance in human liver microsomes in presence of 2% bovine serum albumin to unbound intrinsic glucuronidation clearance in human liver microsomes in absence of bovine serum albumin; format: ADME
Method in brief: (§1)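 Ratios of mean scaled unbound CLint,UGT (per g tissue) between tissues, or between with and without BSA. Microsomal depletion assays at 1 μM, or 5 μM for propofol, in pH 7.1 phosphate at 37°C, read by LC-MS/MS. Kidney and liver n = 3, intestine n = 1, each in duplicate.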

[13] = Ratio of unbound intrinsic glucuronidation clearance in human kidney microsomes in presence of 2% bovine serum albumin to unbound intrinsic glucuronidation clearance in human kidney microsomes in absence of bovine serum albumin; format: ADME, microsome; method in brief: as §1
[14] = Ratio of unbound intrinsic glucuronidation clearance in human intestinal microsomes in presence of 2% bovine serum albumin to unbound intrinsic glucuronidation clearance in human intestinal microsomes in absence of bovine serum albumin; format: ADME, Intestine, Microsome; method in brief: as §1

CC(C)c1cccc(C(C)C)c1O [PROPOFOL] showed a clearance [1] of 27.7 mL/min/kg, a fraction unbound [2] of 0.015 and a blood plasma ratio [3] of 0.88. For the same compound, the Drug metabolism (Liver microsome [4]) was 0.14, the Drug metabolism (Liver microsome [5]) was 0.53 and the CLhep predicted [6] was 3.88 mL/min/kg. For the same compound, the CLhep predicted [7] was 14.7 mL/min/kg, the fraction unbound at 5 µM [8] was 0.69 and the fraction unbound at 5 µM [9] was 0.69. For the same compound, the fraction unbound at 5 µM [10] was 0.69, the fraction unbound at 5 µM [11] was 0.25 and the Ratio (Liver microsome [12]) was 1.6. It also gave a Ratio [13] of 1.6 and a Ratio [14] of 1.6.
